Laboratory results as given in ChEMBL document CHEMBL1145839, “N-(3-acyloxy-2-benzylpropyl)-N'-[4-(methylsulfonylamino)benzyl]thiourea analogues: novel potent and high affinity antagonists and partial antagonists of the vanilloid receptor” (J Med Chem, 2003).
The source made the active and inactive calls. The rule behind the calls is not given here.

Tests used:
[1] = biological target: T1, Transient receptor potential cation channel subfamily V member 1 (Rattus norvegicus, UniProt O35433); assay: Inhibition of capsaicin-induced [Ca2+] uptake by Rat Vanilloid receptor 1 (VR1) expressing CHO cells; type: cell-based
[2] = biological target: T1, Transient receptor potential cation channel subfamily V member 1; assay: In vitro binding affinity towards Rat Vanilloid receptor 1 (VR1) by [3H]RTX displacement.
In short: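 Rat VR1 stably expressed in tet-off CHO cells; cells grown without antibiotic for 48 h, trypsin-harvested, pelleted and stored at -20 °C. About 5×10^5 cells incubated with 50-100 pM [3H]RTX plus competitor in DPBS (Ca2+/Mg2+) with 0.25 mg/mL BSA, 60 min at 37 °C. Nonspecific binding taken with 100 nM unlabeled RTX.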

[3] = biological target: T1, Transient receptor potential cation channel subfamily V member 1; assay: (§1) In vitro [Ca2+] influx relative to capsaicin by Rat Vanilloid receptor (VR1) expressing CHO cells; type: functional, cell-based
[4] = biological target: Transient receptor potential cation channel subfamily V member 1 (Rattus norvegicus) (UniProt O35433); assay: as §1; type: functional, cell-based; settings: concentration not given here
[5] = biological target: Transient receptor potential cation channel subfamily V member 1 (Rattus norvegicus) (UniProt O35433); assay: Inhibition of capsaicin-induced [Ca2+] uptake by Rat Vanilloid receptor 1 (VR1) expressing CHO cells (ineffective); type: functional, cell-based
[6] = biological target: T1, Transient receptor potential cation channel subfamily V member 1; assay: In vitro binding to Rat Vanilloid receptor 1 (VR1) expressing CHO cells compared to capsaicin; type: cell-based
In short: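 Tet-off CHO cells stably expressing rat VR1, induced by 48 h culture without tetracycline, harvested with trypsin/EDTA, pelleted and stored at -20 °C. About 5×10^5 cells per tube incubated 60 min at 37 °C with 50-100 pM [3H]RTX, a range of competitor concentrations and 0.25 mg/mL BSA in DPBS with Ca2+/Mg2+. Nonspecific binding measured with 100 nM unlabeled RTX. α-glycoprotein added after incubation, membranes pelleted, scintillation counting. Ki from Hill fit; at least three experiments.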

[7] = biological target: Transient receptor potential cation channel subfamily V member 1 (Rattus norvegicus) (UniProt O35433); settings: CHO
[8] = biological target: Transient receptor potential cation channel subfamily V member 1 (Rattus norvegicus) (UniProt O35433); assay: Displacement of [3H]RTX binding to Rat Vanilloid receptor 1 (VR1) at 10 uM

T1 sequence (O35433 whole entry): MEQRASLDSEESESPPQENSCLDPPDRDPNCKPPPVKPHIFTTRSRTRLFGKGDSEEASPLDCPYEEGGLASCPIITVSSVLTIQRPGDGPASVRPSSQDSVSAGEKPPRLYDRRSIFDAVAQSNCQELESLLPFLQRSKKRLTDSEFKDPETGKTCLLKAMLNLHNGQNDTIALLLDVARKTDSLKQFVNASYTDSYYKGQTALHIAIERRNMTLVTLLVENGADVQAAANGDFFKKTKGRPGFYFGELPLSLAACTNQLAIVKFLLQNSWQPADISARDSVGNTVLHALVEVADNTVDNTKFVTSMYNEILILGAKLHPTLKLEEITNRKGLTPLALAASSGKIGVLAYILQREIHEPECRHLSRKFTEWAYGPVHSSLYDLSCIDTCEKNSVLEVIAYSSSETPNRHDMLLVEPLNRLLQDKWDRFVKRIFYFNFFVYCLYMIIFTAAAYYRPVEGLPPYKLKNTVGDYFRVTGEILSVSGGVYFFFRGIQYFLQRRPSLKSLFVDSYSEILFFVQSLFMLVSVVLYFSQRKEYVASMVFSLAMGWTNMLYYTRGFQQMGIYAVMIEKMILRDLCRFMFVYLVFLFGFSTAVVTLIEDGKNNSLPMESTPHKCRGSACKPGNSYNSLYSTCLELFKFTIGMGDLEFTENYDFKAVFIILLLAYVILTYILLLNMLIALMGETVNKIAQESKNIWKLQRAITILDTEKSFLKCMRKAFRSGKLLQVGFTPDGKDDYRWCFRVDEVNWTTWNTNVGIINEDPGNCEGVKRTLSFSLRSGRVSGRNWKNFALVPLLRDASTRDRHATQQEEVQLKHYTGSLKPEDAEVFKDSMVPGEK
Sequence of Transient receptor potential cation channel subfamily V member 1 (Rattus norvegicus) (O35433 whole entry): as above

SMILES	Ki [2] [nM]	EC50 [3] [nM]	further results
Cc1ccc(CC(CNC(=S)NCc2ccc(NS(C)(=O)=O)c(F)c2)COC(=O)C(C)(C)C)cc1C (stereo unspecified)	54		Ki [1]: 7.8 nM
COc1cc(CNC(=S)NCC(COC(=O)c2ccccc2)Cc2ccc(C)c(C)c2)ccc1NS(C)(=O)=O (stereo unspecified)	148	166	
CCCS(=O)(=O)Nc1ccc(C/N=C(\S)NCC(COC(=O)C(C)(C)C)Cc2ccc(C)c(C)c2)cc1 (stereo unspecified)	313		Ki [1]: 940 nM
CC(=O)Nc1ccc(CNC(=S)NCC(COC(=O)C(C)(C)C)Cc2ccc(C)c(C)c2)cc1 (stereo unspecified)	1700	450	
Cc1ccc(CC(CN/C(S)=N/Cc2ccc(NS(=O)(=O)C(C)C)cc2)COC(=O)C(C)(C)C)cc1C (stereo unspecified)	227	790	
CCS(=O)(=O)Nc1ccc(C/N=C(\S)NCC(COC(=O)C(C)(C)C)Cc2ccc(C)c(C)c2)cc1 (stereo unspecified)	108		Ki [1]: 309 nM
Cc1ccc(CC(CN/C(S)=N/Cc2ccc(NS(C)(=O)=O)cc2)COC(=O)C(C)(C)C)cc1C (stereo unspecified)			inhibition [4]: 7%
Cc1ccc(CC(CN/C(S)=N/Cc2ccc(NS(=O)(=O)c3ccccc3)cc2)COC(=O)C(C)(C)C)cc1C (stereo unspecified)	2500		NE [5]: inactive
COc1cc(C/N=C(\S)NCC(COC(=O)C(C)(C)C)Cc2ccc(C)c(C)c2)ccc1NS(C)(=O)=O (stereo unspecified)	49	22	
Cc1ccc(CC(CN/C(S)=N/Cc2cccc(NS(C)(=O)=O)c2)COC(=O)C(C)(C)C)cc1C (stereo unspecified)	355	990	
CC(C)(C)c1ccc(CC(CNC(=S)NCc2ccc(NS(C)(=O)=O)cc2)COC(=O)c2ccccc2)cc1 (stereo unspecified)	239	2790	
Cc1ccc(CC(CNC(=S)NCc2ccc(CNS(C)(=O)=O)cc2)COC(=O)C(C)(C)C)cc1C (stereo unspecified)	3000	1700	
Cc1ccc(CC(CNC(=S)NCc2ccc(NC(=O)C(C)C)cc2)COC(=O)C(C)(C)C)cc1C (stereo unspecified)	2600	1140	
C=C(C)[C@]12C[C@@H](C)[C@@]34O[C@](Cc5ccccc5)(O[C@@H]1[C@@H]3C=C(COC(=O)Cc1ccc(O)c(OC)c1)C[C@]1(O)C(=O)C(C)=C[C@@H]41)O2 [RESINIFERATOXIN]			Ki [6]: 0.13 nM
COc1cc(CNC(=S)NCC(COC(=O)C(C)(C)C)Cc2ccc(C)c(C)c2)ccc1O (stereo unspecified)		1.97	NE [5]: inactive
Oc1cc2c(cc1O)CN(C(=S)NCCc1ccc(Cl)cc1)CCC2			NE [7]: inactive
Cc1ccc(CC(CNC(=S)NCc2ccc(NS(C)(=O)=O)cc2)COC(=O)C(C)(C)C)cc1C (stereo unspecified)	29.3		Ki [1]: 67 nM
COc1cc(CNC(=S)NCC(COC(=O)C(C)(C)C)Cc2ccc(C(C)(C)C)cc2)ccc1O (stereo unspecified)		2.83	NE [5]: inactive
COc1cc(C/N=C(\S)NCC(COC(=O)c2ccccc2)Cc2ccc(C(C)(C)C)cc2)ccc1NS(C)(=O)=O (stereo unspecified)	77.2	252	
COc1cc(CNC(=O)CCCC/C=C/C(C)C)ccc1O			NE [5]: inactive
Cc1ccc(CC(CN/C(S)=N/Cc2ccc(NS(C)(=O)=O)cc2)COC(=O)c2ccccc2)cc1C (stereo unspecified)		1730	
CC(C)(C)C(=O)OCC(C/N=C(\S)NCc1ccc(NS(C)(=O)=O)cc1)Cc1ccc(C(C)(C)C)cc1 (stereo unspecified)	64		Ki [1]: 86 nM
Cc1ccc(CC(CN/C(S)=N/Cc2ccc(NS(=O)(=O)C(F)(F)F)cc2)COC(=O)C(C)(C)C)cc1C (stereo unspecified)			inhibition [8]: 15.5%; NE [5]: inactive
